Assays:
[1] = tested on: RAW264.7; test: Inhibition of C5a-mediated PKB/Akt phosphorylation in mouse Raw264 macrophage; assay type: functional, cell-based
Outline: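 Raw-264 murine macrophages starved 3 h in serum-free medium, pretreated 30 min with inhibitor or DMSO, then stimulated 5 min with 50 nM C5a. Phospho-Ser-473 Akt measured by ELISA. Concentration-response; IC50. Mean ± standard deviation of four independent experiments done in triplicate.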

[2] = molecular target: Glycogen synthase kinase-3 alpha (Homo sapiens) (UniProt P49840); test: Residual activity at human GSK3alpha at 10 uM in presence of 10 uM ATP relative to control
Outline: (§1)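 Panel of Ser/Thr and Tyr protein kinases, each tested with 10 µM compound in the presence of 10 µM ATP; activity expressed relative to control.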

[3] = molecular target: Protein kinase C epsilon type (Homo sapiens) (UniProt Q02156); test: Residual activity at human PKCepsilon at 10 uM in presence of 10 uM ATP relative to control
Outline: (§2)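 Single-concentration counter-screen across a panel of 80 Ser/Thr and Tyr protein kinases. Compound was tested at 10 µM with ATP at 10 µM. Activity remaining in each kinase is expressed relative to control.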

[4] = molecular target: Protein kinase C alpha type (Homo sapiens) (UniProt P17252); test: Residual activity at human PKCalpha at 10 uM in presence of 10 uM ATP relative to control; outline: as §2
[5] = molecular target: Tyrosine-protein kinase Lck (Homo sapiens) (UniProt P06239); test: Residual activity at human Lck at 10 uM in presence of 10 uM ATP relative to control; outline: as §2
[6] = molecular target: Serine/threonine-protein kinase N2 (Homo sapiens) (UniProt Q16513); test: Residual activity at human PRK2 at 10 uM in presence of 10 uM ATP relative to control; outline: as §2
Serine/threonine-protein kinase N2 (Homo sapiens), sequence (Q16513 whole entry, looked up): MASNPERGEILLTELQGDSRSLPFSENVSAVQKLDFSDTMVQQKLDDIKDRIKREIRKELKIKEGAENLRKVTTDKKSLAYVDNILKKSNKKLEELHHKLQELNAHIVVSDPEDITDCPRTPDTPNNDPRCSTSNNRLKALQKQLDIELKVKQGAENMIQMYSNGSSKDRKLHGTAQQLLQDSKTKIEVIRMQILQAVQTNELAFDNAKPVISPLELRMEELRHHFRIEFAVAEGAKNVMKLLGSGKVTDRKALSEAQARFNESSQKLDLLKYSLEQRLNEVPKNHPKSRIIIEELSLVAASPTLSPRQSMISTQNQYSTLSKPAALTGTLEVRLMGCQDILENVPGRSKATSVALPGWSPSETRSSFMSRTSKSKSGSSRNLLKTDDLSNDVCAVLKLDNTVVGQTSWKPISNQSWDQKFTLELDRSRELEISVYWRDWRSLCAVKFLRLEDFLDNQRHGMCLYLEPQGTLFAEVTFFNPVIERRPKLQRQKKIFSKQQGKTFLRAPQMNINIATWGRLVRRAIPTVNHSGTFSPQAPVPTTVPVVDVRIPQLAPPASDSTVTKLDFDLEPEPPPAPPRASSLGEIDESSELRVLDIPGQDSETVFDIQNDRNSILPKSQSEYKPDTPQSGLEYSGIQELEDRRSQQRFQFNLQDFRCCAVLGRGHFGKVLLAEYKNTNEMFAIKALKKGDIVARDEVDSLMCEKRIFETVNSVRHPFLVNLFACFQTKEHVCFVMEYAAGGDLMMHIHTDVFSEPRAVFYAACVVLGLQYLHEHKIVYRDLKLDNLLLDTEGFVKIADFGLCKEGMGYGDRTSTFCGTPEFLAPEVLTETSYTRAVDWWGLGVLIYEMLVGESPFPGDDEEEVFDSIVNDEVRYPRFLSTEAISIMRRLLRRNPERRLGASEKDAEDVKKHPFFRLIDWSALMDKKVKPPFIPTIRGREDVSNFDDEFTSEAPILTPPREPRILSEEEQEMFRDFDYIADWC

[7] = molecular target: Tyrosine-protein kinase Fyn (Homo sapiens) (UniProt P06241); test: Residual activity at human FYN at 10 uM in presence of 10 uM ATP relative to control; outline: as §1
Tyrosine-protein kinase Fyn (Homo sapiens), sequence (P06241 2-537 limits assumed): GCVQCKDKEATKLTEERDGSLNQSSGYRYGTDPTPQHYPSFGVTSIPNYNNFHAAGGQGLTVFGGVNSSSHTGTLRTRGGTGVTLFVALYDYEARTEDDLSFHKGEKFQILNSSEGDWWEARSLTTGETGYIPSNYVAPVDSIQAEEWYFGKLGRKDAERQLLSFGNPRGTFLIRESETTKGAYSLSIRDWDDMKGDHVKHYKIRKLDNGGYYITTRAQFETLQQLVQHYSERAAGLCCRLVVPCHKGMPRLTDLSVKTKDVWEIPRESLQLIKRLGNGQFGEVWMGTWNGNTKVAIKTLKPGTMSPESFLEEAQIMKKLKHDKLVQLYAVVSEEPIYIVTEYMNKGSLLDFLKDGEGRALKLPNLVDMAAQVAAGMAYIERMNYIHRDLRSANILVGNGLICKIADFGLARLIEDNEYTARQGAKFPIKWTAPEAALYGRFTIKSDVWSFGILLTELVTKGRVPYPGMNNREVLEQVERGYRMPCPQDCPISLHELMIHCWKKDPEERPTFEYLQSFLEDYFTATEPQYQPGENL

[8] = molecular target: Mitogen-activated protein kinase 11 (Homo sapiens) (UniProt Q15759); test: Residual activity at human SAPK2b at 10 uM in presence of 10 uM ATP relative to control; outline: as §2
Mitogen-activated protein kinase 11 (Homo sapiens), sequence (Q15759 whole entry, canonical isoform): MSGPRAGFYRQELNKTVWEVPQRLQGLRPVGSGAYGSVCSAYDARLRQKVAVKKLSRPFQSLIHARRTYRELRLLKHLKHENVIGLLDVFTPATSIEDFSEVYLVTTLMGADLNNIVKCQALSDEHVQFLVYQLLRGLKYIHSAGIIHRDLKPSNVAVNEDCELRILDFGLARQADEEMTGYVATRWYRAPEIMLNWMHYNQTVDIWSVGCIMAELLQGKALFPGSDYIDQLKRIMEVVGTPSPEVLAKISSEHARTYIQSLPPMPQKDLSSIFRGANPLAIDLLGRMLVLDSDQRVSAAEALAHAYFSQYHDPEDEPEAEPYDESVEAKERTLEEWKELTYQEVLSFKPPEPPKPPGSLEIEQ

[9] = molecular target: Phosphatidylinositol 4,5-bisphosphate 3-kinase catalytic subunit alpha isoform (Homo sapiens, UniProt P42336); test: Inhibition of human PI3Kalpha
Phosphatidylinositol 4,5-bisphosphate 3-kinase catalytic subunit alpha isoform, sequence (P42336 whole entry, canonical isoform): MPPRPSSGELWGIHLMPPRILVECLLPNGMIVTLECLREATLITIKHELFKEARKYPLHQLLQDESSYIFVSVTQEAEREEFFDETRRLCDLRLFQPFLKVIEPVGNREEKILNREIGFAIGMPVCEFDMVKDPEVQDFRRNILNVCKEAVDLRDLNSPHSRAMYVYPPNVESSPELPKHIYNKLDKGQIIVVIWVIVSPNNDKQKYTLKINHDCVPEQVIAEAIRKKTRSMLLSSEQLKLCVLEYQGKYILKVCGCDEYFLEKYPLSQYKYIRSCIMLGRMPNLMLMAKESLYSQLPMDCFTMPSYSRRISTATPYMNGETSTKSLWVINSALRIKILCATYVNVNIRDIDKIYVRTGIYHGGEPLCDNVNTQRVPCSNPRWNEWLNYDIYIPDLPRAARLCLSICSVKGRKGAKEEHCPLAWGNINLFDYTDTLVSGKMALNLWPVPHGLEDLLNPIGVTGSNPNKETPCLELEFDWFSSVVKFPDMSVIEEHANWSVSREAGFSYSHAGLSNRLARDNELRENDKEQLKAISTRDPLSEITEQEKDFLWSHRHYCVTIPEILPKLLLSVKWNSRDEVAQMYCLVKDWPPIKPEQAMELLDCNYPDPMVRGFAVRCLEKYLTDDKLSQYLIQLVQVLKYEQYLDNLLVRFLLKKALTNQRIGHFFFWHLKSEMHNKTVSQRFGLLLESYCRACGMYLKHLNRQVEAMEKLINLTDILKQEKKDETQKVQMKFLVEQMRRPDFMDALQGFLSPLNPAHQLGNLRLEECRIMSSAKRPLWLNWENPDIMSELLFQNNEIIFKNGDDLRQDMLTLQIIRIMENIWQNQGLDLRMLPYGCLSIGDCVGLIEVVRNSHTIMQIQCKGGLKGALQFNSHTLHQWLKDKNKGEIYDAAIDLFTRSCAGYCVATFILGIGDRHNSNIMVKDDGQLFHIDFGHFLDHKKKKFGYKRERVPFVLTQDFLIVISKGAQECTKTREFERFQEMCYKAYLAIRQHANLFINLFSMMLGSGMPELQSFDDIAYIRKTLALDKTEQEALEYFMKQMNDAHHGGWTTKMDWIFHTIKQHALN

[10] = molecular target: Platelet-derived growth factor receptor alpha (Homo sapiens) (UniProt P16234); test: Residual activity at human PDGFRalpha at 10 uM in presence of 10 uM ATP relative to control; outline: as §2
[11] = molecular target: Serine/threonine-protein kinase Chk2 (Homo sapiens) (UniProt O96017); test: Residual activity at human Chk2 at 10 uM in presence of 10 uM ATP relative to control; outline: as §1
Serine/threonine-protein kinase Chk2 (Homo sapiens), sequence (O96017 whole entry): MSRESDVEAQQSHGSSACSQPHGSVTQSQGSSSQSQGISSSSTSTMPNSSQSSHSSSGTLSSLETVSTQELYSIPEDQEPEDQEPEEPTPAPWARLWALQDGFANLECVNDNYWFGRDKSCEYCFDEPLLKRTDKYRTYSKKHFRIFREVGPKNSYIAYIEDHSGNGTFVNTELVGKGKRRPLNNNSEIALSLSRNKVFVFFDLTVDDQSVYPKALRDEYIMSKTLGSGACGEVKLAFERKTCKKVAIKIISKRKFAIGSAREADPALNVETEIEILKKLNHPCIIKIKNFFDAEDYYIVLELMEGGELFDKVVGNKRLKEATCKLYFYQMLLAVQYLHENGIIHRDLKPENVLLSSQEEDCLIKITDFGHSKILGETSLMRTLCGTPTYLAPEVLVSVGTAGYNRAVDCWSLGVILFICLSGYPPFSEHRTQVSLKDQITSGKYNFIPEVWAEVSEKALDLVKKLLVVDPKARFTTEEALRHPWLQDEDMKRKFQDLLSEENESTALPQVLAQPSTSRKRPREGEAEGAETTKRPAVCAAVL

[12] = molecular target: Dual specificity mitogen-activated protein kinase kinase 6 (Homo sapiens) (UniProt P52564); test: Residual activity at human MKK6 at 10 uM in presence of 10 uM ATP relative to control; outline: as §2
Dual specificity mitogen-activated protein kinase kinase 6 (Homo sapiens), sequence (P52564 whole entry): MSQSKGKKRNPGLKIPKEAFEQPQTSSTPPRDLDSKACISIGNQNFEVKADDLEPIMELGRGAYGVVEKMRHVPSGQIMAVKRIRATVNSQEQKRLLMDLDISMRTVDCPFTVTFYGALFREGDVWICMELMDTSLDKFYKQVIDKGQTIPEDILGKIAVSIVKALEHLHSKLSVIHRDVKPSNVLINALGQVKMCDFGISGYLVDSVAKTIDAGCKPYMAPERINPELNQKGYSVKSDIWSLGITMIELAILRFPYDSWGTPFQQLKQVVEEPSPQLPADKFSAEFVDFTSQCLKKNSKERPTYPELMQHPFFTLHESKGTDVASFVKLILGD

[13] = molecular target: Protein kinase C iota type (Homo sapiens) (UniProt P41743); test: Residual activity at human PKCiota at 10 uM in presence of 10 uM ATP relative to control; outline: as §2
[14] = molecular target: Tyrosine-protein kinase Yes (Homo sapiens) (UniProt P07947); test: Inhibition of human Yes at 10 uM in presence of 10 uM ATP relative to control; set-up: scale not given: the % may be the effect or the level left; outline: as §1
Tyrosine-protein kinase Yes (Homo sapiens), sequence (P07947 2-543 limits assumed): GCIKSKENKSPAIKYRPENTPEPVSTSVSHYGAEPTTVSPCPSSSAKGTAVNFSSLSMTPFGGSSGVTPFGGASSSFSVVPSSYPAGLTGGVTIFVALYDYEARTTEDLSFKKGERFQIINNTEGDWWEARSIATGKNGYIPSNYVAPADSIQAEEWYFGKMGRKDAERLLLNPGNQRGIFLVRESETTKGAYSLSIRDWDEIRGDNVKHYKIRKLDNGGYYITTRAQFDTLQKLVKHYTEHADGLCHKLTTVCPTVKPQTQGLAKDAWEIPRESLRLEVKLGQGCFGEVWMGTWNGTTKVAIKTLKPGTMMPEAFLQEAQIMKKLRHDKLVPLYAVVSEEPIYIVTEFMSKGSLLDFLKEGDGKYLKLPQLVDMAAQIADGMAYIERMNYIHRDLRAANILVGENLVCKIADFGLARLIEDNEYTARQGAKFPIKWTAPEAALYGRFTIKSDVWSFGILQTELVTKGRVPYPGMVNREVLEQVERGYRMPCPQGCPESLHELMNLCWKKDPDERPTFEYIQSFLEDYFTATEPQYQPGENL

[15] = molecular target: Serine/threonine-protein kinase PAK 2 (Homo sapiens) (UniProt Q13177); test: Residual activity at human PAK2 at 10 uM in presence of 10 uM ATP relative to control; outline: as §2
[16] = AUC in rat at 10 mg/kg, po; assay type: ADME, organism-based; set-up: dose 10 mg/kg, route oral; conditions: plasma
Outline: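 Rats given a single 10 mg/kg dose, intravenously or orally. The compound was given as its potassium salt, prepared with KOH in THF/water, for the in vivo work.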

IC50 [1]: 230 nM | Activity [2]: 66% | Activity [3]: 93% | Activity [4]: 98% | Activity [5]: 104% | Activity [6]: 95% | Activity [7]: 91% | Activity [8]: 89% | IC50 [9]: 940 nM | Activity [10]: 85% | Activity [11]: 82% | Activity [12]: 105% | Activity [13]: 84% | Activity [14]: 99% | Activity [15]: 178% | AUC [16]: 847 ng·h/mL
SMILES: O=C1NC(=O)/C(=C/c2ccc(-c3ccc(F)cc3O)o2)S1
